Converted amounts (≈) assume the structure as drawn.
Columns and labels:
Type in all cases: functional
Candida albicans [1] = experiment: Antifungal activity against Candida albicans ATCC 10231 after 24 hrs by microdilution assay
In short: (§1)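 Broth microdilution in triplicate; compounds in DMSO, serially diluted in sterile distilled water, final 25 to 0.2 μg/mL; fungi kept on Sabouraud dextrose agar, inocula diluted in Sabouraud dextrose broth. p-Iodonitrotetrazolium violet (0.2 mg/mL stock) added as growth indicator; incubation 35 °C, 100% relative humidity. MIC = lowest concentration inhibiting growth, read at 24 and 48 h. Amphotericin B positive, DMSO negative control.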

Cryptococcus neoformans [2] = experiment: Antifungal activity against Cryptococcus neoformans after 24 hrs by microdilution assay; in short: as §1
Cryptococcus neoformans [3] = experiment: Antifungal activity against Cryptococcus neoformans after 48 hrs by microdilution assay; in short: as §1
Candida albicans [4] = experiment: Antifungal activity against Candida albicans ATCC 10231 after 48 hrs by microdilution assay; in short: as §1

Structure (SMILES) | MIC (Candida albicans [1]) [µM] | MIC (Cryptococcus neoformans [2]) [µM] | MIC (Cryptococcus neoformans [3]) [µM] | MIC (Candida albicans [4]) [µM]
C=CCc1c2c(c(O)c(C(C)=O)c1OC)C=CC(C)(C)O2 | 86.7 (≈ 25 µg/mL) | 21.7 (≈ 6.26 µg/mL) | 43.3 (≈ 12.5 µg/mL) | 86.7 (≈ 25 µg/mL)
C=CCc1c2c(c(O)c3c(=O)cc(C)oc13)C=CC(C)(C)O2 | 41.9 (≈ 12.5 µg/mL) | 10.5 (≈ 3.13 µg/mL) | 10.5 (≈ 3.13 µg/mL) | 83.8 (≈ 25 µg/mL)
COc1cc2c(c(OC)c1C(C)=O)CC=C(CO)CO2 | 11.2 (≈ 3.12 µg/mL) | 11.2 (≈ 3.12 µg/mL) | 11.2 (≈ 3.12 µg/mL) | 22.5 (≈ 6.26 µg/mL)
CC(=O)OCC1=CCc2c(cc(O)c3c(=O)cc(C)oc23)OC1 | 9.9 (≈ 3.13 µg/mL) | 9.9 (≈ 3.13 µg/mL) | 9.9 (≈ 3.13 µg/mL) | 9.9 (≈ 3.13 µg/mL)
CC(=O)OCC1=CCc2c(cc3oc(C)cc(=O)c3c2O)OC1 | 19.8 (≈ 6.26 µg/mL) | 4.9 (≈ 1.55 µg/mL) | 4.9 (≈ 1.55 µg/mL) | 19.8 (≈ 6.26 µg/mL)
C[C@@H]1[C@H](O)[C@@H](C)/C=C/C=C/C=C/C=C/C=C/C=C/C=C/[C@H](O[C@@H]2O[C@H](C)[C@@H](O)[C@H](N)[C@@H]2O)C[C@@H]2O[C@](O)(C[C@@H](O)C[C@@H](O)[C@H](O)CC[C@@H](O)C[C@@H](O)CC(=O)O[C@H]1C)C[C@H](O)[C@H]2C(=O)O [AMPHOTERICIN B] | 0.42 (≈ 0.388 µg/mL) | 0.42 (≈ 0.388 µg/mL) | 0.42 (≈ 0.388 µg/mL) | 0.84 (≈ 0.776 µg/mL)
Cc1cc(=O)c2c(O)cc(O)cc2o1 [NOREUGENIN] | 16.3 (≈ 3.13 µg/mL) | 16.3 (≈ 3.13 µg/mL) | 16.3 (≈ 3.13 µg/mL) | 16.3 (≈ 3.13 µg/mL)

More lines, in order of falling MIC (Candida albicans [1]), values ahead:

MIC (Candida albicans [1]) [µM] | MIC (Cryptococcus neoformans [2]) [µM] | MIC (Cryptococcus neoformans [3]) [µM] | MIC (Candida albicans [4]) [µM] | Structure (SMILES)
13.5 (≈ 3.14 µg/mL) | 13.5 (≈ 3.14 µg/mL) | 13.5 (≈ 3.14 µg/mL) | 13.5 (≈ 3.14 µg/mL) | C=CCc1c(O)cc(O)c2c(=O)cc(C)oc12
11.4 (≈ 3.13 µg/mL) | 5.7 (≈ 1.56 µg/mL) | 5.7 (≈ 1.56 µg/mL) | 11.4 (≈ 3.13 µg/mL) | Cc1cc(=O)c2c(O)cc3c(c2o1)CC=C(CO)CO3
11.4 (≈ 3.13 µg/mL) | 5.7 (≈ 1.56 µg/mL) | 5.7 (≈ 1.56 µg/mL) | 11.4 (≈ 3.13 µg/mL) | Cc1cc(=O)c2c(O)c3c(cc2o1)OCC(CO)=CC3

Source: ChEMBL document CHEMBL4665752, “Synthesis and Antifungal Activity of Chromones and Benzoxepines from the Leaves of Ptaeroxylon obliquum” (2020)
